Test results from ChEMBL document CHEMBL3627671, “Novel derivatives of nitro-substituted salicylic acids: Synthesis, antimicrobial activity and cytotoxicity” (Bioorg Med Chem, 2015).
≈ marks a conversion by molar mass, not a printed value.

Legend:
Assay type in all cases: functional
[1] = test system: Mycobacterium tuberculosis; assay: Antimycobacterial activity against Mycobacterium tuberculosis H37Rv 331/88 after 14 days; details: H37Rv 331/88, 336 h
[2] = test system: Mycobacterium tuberculosis; assay: Antimycobacterial activity against Mycobacterium tuberculosis H37Rv 331/88 after 21 days; details: H37Rv 331/88, 504 h
Mycobacterium avium [3] = assay: Antimycobacterial activity against Mycobacterium avium 330/80 after 14 days; details: 330/80, 336 h
Mycobacterium avium [4] = assay: Antimycobacterial activity against Mycobacterium avium 330/80 after 21 days; details: 330/80, 504 h
Mycobacterium kansasii [5] = assay: Antimycobacterial activity against Mycobacterium kansasii 235/80 after 7 days; details: 235/80, 168 h
In short: (§1)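 Šula's semisynthetic medium micromethod at 37 °C, read after 7, 14 and 21 days. The 1.0 McFarland suspension was diluted 10^-4. MIC determined. 6509/96 is a clinical isolate.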

Mycobacterium kansasii [6] = assay: Antimycobacterial activity against Mycobacterium kansasii 235/80 after 14 days; details: 235/80, 336 h; in short: as §1
Mycobacterium kansasii [7] = assay: Antimycobacterial activity against Mycobacterium kansasii 235/80 after 21 days; details: 235/80, 504 h; in short: as §1
Mycobacterium kansasii [8] = assay: Antimycobacterial activity against Mycobacterium kansasii 6509/96 after 7 days; details: 6509/96, 168 h; in short: as §1
Mycobacterium kansasii [9] = assay: Antimycobacterial activity against Mycobacterium kansasii 6509/96 after 14 days; details: 6509/96, 336 h; in short: as §1
Mycobacterium kansasii [10] = assay: Antimycobacterial activity against Mycobacterium kansasii 6509/96 after 21 days; details: 6509/96, 504 h; in short: as §1
Staphylococcus aureus [11] = assay: Antibacterial activity against Staphylococcus aureus CCM 4516/08 after 24 hrs by microdilution broth method; details: CCM 4516/08, 24 h
Staphylococcus aureus [12] = assay: Antibacterial activity against Staphylococcus aureus CCM 4516/08 after 48 hrs by microdilution broth method; details: CCM 4516/08, 48 h
Staphylococcus aureus [13] = assay: Antibacterial activity against methicillin-resistant Staphylococcus aureus H 5996/08 after 24 hrs by microdilution broth method; details: H 5996/08, 24 h
Staphylococcus aureus [14] = assay: Antibacterial activity against methicillin-resistant Staphylococcus aureus H 5996/08 after 48 hrs by microdilution broth method; details: H 5996/08, 48 h
[15] = test system: Staphylococcus epidermidis; assay: Antibacterial activity against Staphylococcus epidermidis H 6966/08 after 24 hrs by microdilution broth method; details: H 6966/08, 24 h
In short: (§2)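 Mueller-Hinton broth microdilution (modified M07-A07), pH 7.4 (±0.2). Compounds dissolved in DMSO, tested at final 500 to 0.49 µmol/L. Inoculum in sterile water matched to 0.5 McFarland. Incubated in the dark, humid atmosphere, 35 °C, read at 24 and 48 h visually and at 540 nm. MIC taken as ≥95% growth reduction (IC95) versus control.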

[16] = test system: Staphylococcus epidermidis; assay: Antibacterial activity against Staphylococcus epidermidis H 6966/08 after 48 hrs by microdilution broth method; details: H 6966/08, 48 h; in short: as §2
Enterococcus sp. [17] = assay: Antibacterial activity against Enterococcus sp. J 14365/08 after 24 hrs by microdilution broth method; details: J 14365/08, 24 h; in short: as §2
Enterococcus sp. [18] = assay: Antibacterial activity against Enterococcus sp. J 14365/08 after 48 hrs by microdilution broth method; details: J 14365/08, 48 h; in short: as §2
Escherichia coli [19] = assay: Antibacterial activity against Escherichia coli CCM4517 after 24 hrs by microdilution broth method; details: CCM4517, 24 h; in short: as §2
Escherichia coli [20] = assay: Antibacterial activity against Escherichia coli CCM4517 after 48 hrs by microdilution broth method; details: CCM4517, 48 h; in short: as §2
Klebsiella pneumoniae [21] = assay: Antibacterial activity against Klebsiella pneumoniae D 11750/08 after 24 hrs by microdilution broth method; details: D 11750/08, 24 h; in short: as §2
Klebsiella pneumoniae [22] = assay: Antibacterial activity against Klebsiella pneumoniae D 11750/08 after 48 hrs by microdilution broth method; details: D 11750/08, 48 h; in short: as §2
Klebsiella pneumoniae [23] = assay: Antibacterial activity against ESBL-positive Klebsiella pneumoniae J 14368/08 after 24 hrs by microdilution broth method; details: J 14368/08, 24 h; in short: as §2
Klebsiella pneumoniae [24] = assay: Antibacterial activity against ESBL-positive Klebsiella pneumoniae J 14368/08 after 48 hrs by microdilution broth method; details: J 14368/08, 48 h; in short: as §2
Pseudomonas aeruginosa [25] = assay: Antibacterial activity against Pseudomonas aeruginosa CCM 1961 after 24 hrs by microdilution broth method; details: CCM 1961, 24 h; in short: as §2
Pseudomonas aeruginosa [26] = assay: Antibacterial activity against Pseudomonas aeruginosa CCM 1961 after 48 hrs by microdilution broth method; details: CCM 1961, 48 h; in short: as §2
Candida albicans [27] = assay: Antifungal activity against Candida albicans ATCC 44859 after 24 hrs by microdilution broth method; details: ATCC 44859, 24 h
In short: (§3)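 CLSI M27-A3 broth microdilution in RPMI 1640 with glutamine, buffered to pH 7.0 with MOPS; DMSO diluent. Yeast inoculum 5 × 10^3 ± 0.2 CFU/mL. Moulds grown on Sabouraud agar 3–10 days before spore harvest, final inoculum 0.5-5 × 10^4 CFU/mL, checked in a Bürker chamber. Incubated dark, humid, 35 °C, read at 24 and 48 h visually and at 540 nm. MIC taken as ≥80% (yeasts) or ≥50% (filamentous) growth reduction versus control.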

Candida albicans [28] = assay: Antifungal activity against Candida albicans ATCC 44859 after 48 hrs by microdilution broth method; details: ATCC 44859, 48 h; in short: as §3
Candida tropicalis [29] = assay: Antifungal activity against Candida tropicalis 156 after 24 hrs by microdilution broth method; details: Candida tropicalis, 156, 24 h; in short: as §3
Candida tropicalis [30] = assay: Antifungal activity against Candida tropicalis 156 after 48 hrs by microdilution broth method; details: Candida tropicalis, 156, 48 h; in short: as §3
Pichia kudriavzevii [31] = assay: Antifungal activity against Candida krusei E28 after 24 hrs by microdilution broth method; details: E28, 24 h; in short: as §3
Pichia kudriavzevii [32] = assay: Antifungal activity against Candida krusei E28 after 48 hrs by microdilution broth method; details: E28, 48 h; in short: as §3
Nakaseomyces glabratus [33] = assay: Antifungal activity against Candida glabrata 20/I after 24 hrs by microdilution broth method; in short: as §3
Nakaseomyces glabratus [34] = assay: Antifungal activity against Candida glabrata 20/I after 48 hrs by microdilution broth method; in short: as §3
Trichosporon asahii [35] = assay: Antifungal activity against Trichosporon asahii 1188 after 24 hrs by microdilution broth method; details: Trichosporon asahii, 1188, 24 h; in short: as §3
Trichosporon asahii [36] = assay: Antifungal activity against Trichosporon asahii 1188 after 48 hrs by microdilution broth method; details: Trichosporon asahii, 1188, 48 h; in short: as §3
Aspergillus fumigatus [37] = assay: Antifungal activity against Aspergillus fumigatus 231 after 24 hrs by microdilution broth method; details: Aspergillus fumigatus, 231, 24 h; in short: as §3
Aspergillus fumigatus [38] = assay: Antifungal activity against Aspergillus fumigatus 231 after 48 hrs by microdilution broth method; details: Aspergillus fumigatus, 231, 48 h; in short: as §3
Lichtheimia corymbifera [39] = assay: Antifungal activity against Absidia corymbifera 272 after 24 hrs by microdilution broth method; details: Lichtheimia corymbifera, 272, 24 h; in short: as §3
Lichtheimia corymbifera [40] = assay: Antifungal activity against Absidia corymbifera 272 after 48 hrs by microdilution broth method; details: Lichtheimia corymbifera, 272, 48 h; in short: as §3
[41] = test system: Trichophyton mentagrophytes; assay: Antifungal activity against Trichophyton mentagrophytes 445 after 24 hrs by microdilution broth method; details: Trichophyton mentagrophytes, 445, 24 h
[42] = test system: Trichophyton mentagrophytes; assay: Antifungal activity against Trichophyton mentagrophytes 445 after 48 hrs by microdilution broth method; details: Trichophyton mentagrophytes, 445, 48 h

**Q.** For `O=C(Nc1cccc(Br)c1)c1ccc([N+](=O)[O-])cc1O`, which MIC [1] is on record?
**A.** 16 µM (≈ 5.39 µg/mL)

**Q.** And the MIC [2]?
**A.** 16 µM (≈ 5.39 µg/mL)

**Q.** And the MIC (Mycobacterium avium [3])?
**A.** 32 µM (≈ 10.8 µg/mL)

**Q.** What about the MIC (Mycobacterium avium [4]) of the same compound?
**A.** 62.5 µM (≈ 21.1 µg/mL)

**Q.** What about the MIC (Mycobacterium kansasii [5]) of the same compound?
**A.** 8 µM (≈ 2.7 µg/mL)

**Q.** What about the MIC (Mycobacterium kansasii [6]) of the same compound?
**A.** 16 µM (≈ 5.39 µg/mL)

**Q.** What about the MIC (Mycobacterium kansasii [7]) of the same compound?
**A.** 16 µM (≈ 5.39 µg/mL)

**Q.** What about the MIC (Mycobacterium kansasii [8]) of the same compound?
**A.** 16 µM (≈ 5.39 µg/mL)

**Q.** And the MIC (Mycobacterium kansasii [9])?
**A.** 16 µM (≈ 5.39 µg/mL)

**Q.** What about the MIC (Mycobacterium kansasii [10]) of the same compound?
**A.** 16 µM (≈ 5.39 µg/mL)

**Q.** What about the MIC (Staphylococcus aureus [11]) of the same compound?
**A.** 3.9 µM (≈ 1.31 µg/mL)

**Q.** And the MIC (Staphylococcus aureus [12])?
**A.** 3.9 µM (≈ 1.31 µg/mL)

**Q.** What about the MIC (Staphylococcus aureus [13]) of the same compound?
**A.** 3.9 µM (≈ 1.31 µg/mL)

**Q.** What about the MIC (Staphylococcus aureus [14]) of the same compound?
**A.** 3.9 µM (≈ 1.31 µg/mL)

**Q.** And the MIC [15]?
**A.** 3.9 µM (≈ 1.31 µg/mL)

**Q.** And the MIC [16]?
**A.** 3.9 µM (≈ 1.31 µg/mL)

**Q.** And the MIC (Enterococcus sp. [17])?
**A.** 500 µM (≈ 169 µg/mL)

**Q.** And the MIC (Enterococcus sp. [18])?
**A.** 500 µM (≈ 169 µg/mL)

**Q.** What about the MIC (Escherichia coli [19]) of the same compound?
**A.** 500 µM (≈ 169 µg/mL)

**Q.** And the MIC (Escherichia coli [20])?
**A.** > 500 µM

**Q.** What about the MIC (Klebsiella pneumoniae [21]) of the same compound?
**A.** 500 µM (≈ 169 µg/mL)

**Q.** What about the MIC (Klebsiella pneumoniae [22]) of the same compound?
**A.** 500 µM (≈ 169 µg/mL)

**Q.** And the MIC (Klebsiella pneumoniae [23])?
**A.** 500 µM (≈ 169 µg/mL)

**Q.** And the MIC (Klebsiella pneumoniae [24])?
**A.** 500 µM (≈ 169 µg/mL)

**Q.** And the MIC (Pseudomonas aeruginosa [25])?
**A.** > 500 µM

**Q.** And the MIC (Pseudomonas aeruginosa [26])?
**A.** > 500 µM

**Q.** What about the MIC (Candida albicans [27]) of the same compound?
**A.** > 500 µM

**Q.** And the MIC (Candida albicans [28])?
**A.** > 500 µM

**Q.** What about the MIC (Candida tropicalis [29]) of the same compound?
**A.** > 500 µM

**Q.** What about the MIC (Candida tropicalis [30]) of the same compound?
**A.** > 500 µM

**Q.** And the MIC (Pichia kudriavzevii [31])?
**A.** 62.5 µM (≈ 21.1 µg/mL)

**Q.** And the MIC (Pichia kudriavzevii [32])?
**A.** 250 µM (≈ 84.3 µg/mL)

**Q.** What about the MIC (Nakaseomyces glabratus [33]) of the same compound?
**A.** > 500 µM

**Q.** And the MIC (Nakaseomyces glabratus [34])?
**A.** > 500 µM

**Q.** What about the MIC (Trichosporon asahii [35]) of the same compound?
**A.** 31.2 µM (≈ 10.5 µg/mL)

**Q.** What about the MIC (Trichosporon asahii [36]) of the same compound?
**A.** 125 µM (≈ 42.1 µg/mL)

**Q.** And the MIC (Aspergillus fumigatus [37])?
**A.** > 500 µM

**Q.** And the MIC (Aspergillus fumigatus [38])?
**A.** > 500 µM

**Q.** What about the MIC (Lichtheimia corymbifera [39]) of the same compound?
**A.** 250 µM (≈ 84.3 µg/mL)

**Q.** What about the MIC (Lichtheimia corymbifera [40]) of the same compound?
**A.** 500 µM (≈ 169 µg/mL)

**Q.** And the MIC [41]?
**A.** 62.5 µM (≈ 21.1 µg/mL)

**Q.** And the MIC [42]?
**A.** 250 µM (≈ 84.3 µg/mL)
